An excerpt weighted towards active compounds, which were near 3.8% of everything screened.
KCNK3 inh: human KCNK3 channel inhibition, primary screen. O14649. CHO-KCNK3 thallium flux, FluxOR fluorescence; active compounds read low. B-score at 10 µM. 340,000 compounds, 0.84% hits;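 active = B-score under library mean minus 4 SD, starting fluorescence ratio at most library mean plus 5 SD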;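 note: more negative B-score means stronger inhibition of thallium flux through KCNK3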
Target sequence (O14649 whole entry, looked up): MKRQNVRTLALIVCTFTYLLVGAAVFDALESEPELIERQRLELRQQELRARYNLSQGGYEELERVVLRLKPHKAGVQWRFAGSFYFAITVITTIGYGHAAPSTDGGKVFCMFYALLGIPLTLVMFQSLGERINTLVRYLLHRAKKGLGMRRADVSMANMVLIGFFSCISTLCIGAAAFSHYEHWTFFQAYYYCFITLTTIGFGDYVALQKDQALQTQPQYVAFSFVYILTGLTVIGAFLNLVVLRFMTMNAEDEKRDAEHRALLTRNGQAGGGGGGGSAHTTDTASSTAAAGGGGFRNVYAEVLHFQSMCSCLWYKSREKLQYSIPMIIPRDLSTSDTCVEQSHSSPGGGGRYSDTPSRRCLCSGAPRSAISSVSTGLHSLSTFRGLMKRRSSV
KCNQ1 act: potentiates or activates the human KCNQ1 potassium channel; CHO-K1 KCNQ1, thallium flux FluxOR fluorescence; active compounds read high; B-score at 10 µM; 310,000 compounds, 0.35% hits; AID 2648;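 active = fluorescence ratio B-score, a plate-corrected score, at least three library SD, with initial intensity B-score within 5 SD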
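Schedule – 37 °C overnight plating, 90-min dark dye load, 20-min compound pretreatment · System – stable KCNQ1 CHO-K1 line · Probe or stimulus – thallium- and potassium-containing depolarizing buffer · Measured by – kinetic FluxOR fluorescence, 10 s baseline plus 110 s post-stimulus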
hERG rescue: shields human hERG channel from block by proarrhythmic agents; AID 1511; Q12809; 310,000 compounds, 0.51% hits; CHO-hERG, FluxOR thallium flux, dofetilide IC70 present; activation (rescue from dofetilide block), less the hit threshold, % at 10 µM;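 active = activation above the mean of controls blocked by dofetilide plus 5 SD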;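 note: thallium influx through hERG after potassium depolarization seen as dye fluorescence rise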
Kir21 block: blocks the mouse Kir2.1 inward-rectifier potassium channel; P35561; HEK293-Kir2.1, FluxOR thallium flux fluorescence; active compounds read low; B-score at 10 µM; 310,000 compounds, 0.85% hits;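 active = fluorescence ratio B-score at or below minus 3 SD of library scores, with starting-brightness B-score within 2 SD, cut at about -4.2 in these data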;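 note: channel flux triggered by added potassium and thallium sulfate stimulus; B-score of peak minus minimum fluorescence over baseline after thallium stimulus; more negative B-score means stronger Kir2.1 block with less thallium influx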
KCNQ1 inh: human KCNQ1 channel inhibition | P51787 | CHO-K1 KCNQ1, FluxOR thallium flux fluorescence; active compounds read high | B-score at 10 µM | 310,000 compounds, 1.3% hits | AID 2642;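 active = compounds whose thallium flux B-score, printed positive for inhibition, exceeds three library SD while starting fluorescence stays within three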;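 note: channel opened by potassium depolarization with thallium stimulus after 20 min compound exposure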
KCNK9 inh: inhibitors of human KCNK9 two-pore domain potassium channel; 310,000 compounds, 1.2% hits; HEK293 KCNK9, FluxOR thallium flux fluorescence; active compounds read low; Q9NPC2; B-score at 10 µM;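 active = ratio B-score over 3 SD below the library mean, with starting fluorescence within 5 SD of its mean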;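 note: negative B-score means less thallium flux so channel inhibition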
KCNQ1 inh valid: reconfirmed blocker of the human KCNQ1 potassium channel; shares compounds with KCNQ1 inh; KCNQ1 cell line, FluxOR thallium flux fluorescence; inhibition, % at 10 µM; 1,600 compounds, 93% hits; AID 588353;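 active = primary screen active, with duplicate mean exceeding buffer control mean plus 3 SD of buffer wells, cut at about 28% in these data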;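 note: 0% = buffer control ratio and 100% = XE991 inhibitor control ratio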
CHO KCNQ1 ctr: activity in parental CHO cells lacking KCNQ1. fluorescence ratio (Tl flux) at 10 µM. 1,600 compounds, 21% hits. parental CHO-K1, FluxOR thallium flux fluorescence ratio; active compounds read low; zero means no signal rise above baseline. shares compounds with KCNQ1 inh. AID 588366;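 active = mean of duplicate thallium-flux fluorescence ratios in parental host cells more than 5 SD below the buffer control mean, cut at about 0.38 in these data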;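 note: ratio is peak minus minimum fluorescence divided by baseline fluorescence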
KCNQ1 ephys val: blocks human KCNQ1 current in automated patch clamp. shares compounds with KCNQ1 inh. KCNQ1-CHO cells. calls only at 10 µM. 490 compounds, 20% hits;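 active = KCNQ1 current drop exceeding 3 SD of negative control wells, seen in both duplicate runs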;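 note: steady state current during a 2 s step from -80 to +40 mV; negative values mean current inhibition and positive values mean potentiation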
KCNQ2 spec: rat KCNQ2 inhibition in KCNQ1 inhibitor specificity screen. 1,600 compounds, 71% hits. shares compounds with KCNQ1 inh. KCNQ2 cells, FluxOR thallium flux fluorescence. inhibition, % at 10 µM;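 active = mean percent inhibition of the KCNQ2 thallium signal more than 5 SD above the buffer-only control wells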;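 note: KCNQ2 expressed in CHO cells; 0% = buffer control wells and 100% = XE-991 inhibitor control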
KCNQ1 KCNE1 spec: selectivity of KCNQ1 inhibitors: inhibition of human KCNQ1/KCNE1 channel | shares compounds with KCNQ1 inh | KCNQ1/KCNE1 cells, FluxOR thallium flux fluorescence | inhibition, % at 10 µM | 1,600 compounds, 77% hits;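 active = mean percent inhibition of duplicate wells above the buffer-only control mean plus 3 SD of those controls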;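 note: 0% = buffer only wells and 100% = XE-991 inhibitor control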
Active calls of the source: *; i = inactive; . = no result shown; + = active, no number.

SMILES | KCNK3 inh | KCNQ1 act | hERG rescue | Kir21 block | KCNQ1 inh | KCNK9 inh | KCNQ1 inh valid | CHO KCNQ1 ctr | KCNQ2 spec | KCNQ1 KCNE1 spec | others
COc1cc(-c2cc(C(=O)Nc3ccc(O)cc3)c3ccccc3n2)cc(OC)c1OC | i | i | -15 | 0.89 | i | i | . | . | . | .
CCc1c(O)nc(SCC(=O)Nc2nc3ccccc3s2)n(C2CCCCC2)c1=O | i | i | -7 | -1.4 | 7* | i | 0 | 0.59 | i | i
Cc1c(OCC(=O)NC2CC(C)(C)NC(C)(C)C2)ccc2c1oc(=O)c1ccccc12 | i | i | -9 | -2.1 | i | i | . | . | . | .
Cc1csc(NC(=O)Nc2cccc(Cl)c2)n1 | i | i | -5 | 1.1 | 6* | i | 70* | 0.52 | i | 93%*
COc1ccccc1-c1c(C)nn2c(N3CCCCCC3)cc(C)nc12 | i | i | -16 | 0 | 8* | i | 0 | 0.49 | 85%* | i
CC12CC3(C)CC(C)(C1)CC(C(=O)NC(=S)N1CCOCC1)(C2)C3 | i | i | -7 | 0.57 | 8* | i | 53* | 0.45 | i | 44%*
CCOC(=O)C1CCN(c2c(C(=O)c3ccccc3)cnc3ccc(Cl)cc23)CC1 | i | i | -11 | 0.16 | 6* | i | 154* | 0.41 | 134%* | 92%* | KCNQ1 ephys val=i
CCN(CC)CCN(C(=O)c1ccc2ncsc2c1)c1nc2cc3c(cc2s1)OCO3 | i | i | -12 | -1.9 | 10* | i | 92* | 0.42 | 89%* | 120%* | KCNQ1 ephys val=+
CCN(CC)CCNC(=S)Nc1ccc2nc(N3CCN(C)CC3)cc(C)c2c1 | i | i | -6 | -0.02 | i | i | . | . | . | .
COc1ccc(-c2cc(C(=O)N3CCN(c4cccc(C)c4C)CC3)c3ccccc3n2)cc1OC | i | i | -29 | -0.68 | 8* | i | 60* | 0.45 | 108%* | 96%*
COc1ccc(NC(=S)Nc2cccc(Cl)c2)cc1OC | i | i | -10 | -1.5 | 13* | i | 32* | 0.41 | i | i
CCCCCCCCNc1ncnc2ccccc12 | i | i | -36 | -8* | 9* | i | 125* | 0.37* | 76%* | 118%*
COc1ccc(NC(=O)CNC(=O)C23CC4CC(CC(C4)C2)C3)c(OC)c1 | i | i | -15 | -2 | i | i | . | . | . | .
C[C@H](CO)N1C[C@H](C)[C@@H](CN(C)Cc2ccncc2)Oc2ccc(NC(=O)CCCCCC(=O)Nc3ccccc3N)cc2C1=O | i | . | . | . | . | . | . | . | . | .
Cc1ccc(S(=O)(=O)N(CC(=O)N=Nc2c(O)[nH]c3ccccc23)c2cccc(C)c2)cc1 | i | i | -3 | 0.63 | 7* | i | 76* | 0.43 | 80%* | 130%*
CC1Cc2ccccc2N1C(=O)CNc1ccccc1N1CCCCC1 (configuration not stated) | i | i | -14 | 1.2 | 7* | i | 81* | 0.45 | 101%* | 86%*
O=C(Nc1ccc2ccccc2c1)C(c1ccccc1)C1CCCC1 (configuration not stated) | i | i | -25 | -0.3 | 15* | -7.5* | 138* | 0.31* | 123%* | 167%*
c1ccc2c(-c3nc(C4CCCCC4)no3)cc(-c3ccncc3)nc2c1 | i | i | -9 | 0.02 | 7* | i | 84* | 0.5 | 93%* | 79%*
Cc1cccc(-n2c(CNC(=O)c3ccc(S(=O)(=O)N(C)C)cc3)nnc2SCC(=O)Nc2ccc(F)cc2)c1 | i | i | -7 | -3.2 | i | i | . | . | . | .
O=C(Nc1cc(Sc2ccccn2)cc([N+](=O)[O-])c1)c1ccc(Cl)cc1 | i | i | -4 | -0.72 | i | i | . | . | . | .
COc1ccc(C(=O)c2sc3nc(C)cc(-c4cccs4)c3c2N)cc1 | i | i | -23 | 0.77 | 6* | i | 195* | 0.26* | i | i
C[C@@H]1CN([C@H](C)CO)C(=O)c2cccc(NS(=O)(=O)c3cccs3)c2O[C@H]1CN(C)Cc1ccccc1 | i | . | . | . | . | . | . | . | . | .
Fc1ccc(CSc2nc3ccccc3[nH]2)c2ccccc12 | i | i | -13 | -0.04 | 6* | i | 124* | 0.35* | 107%* | 124%*
Cc1cc(C)n2c(SCC(=O)Nc3cccc(S(N)(=O)=O)c3)nnc2n1 | i | . | . | . | . | . | . | . | . | .
N#C/C(=C\c1ccc(Sc2ccccc2)o1)c1nc2ccccc2[nH]1 | i | i | -11 | -0.31 | i | i | . | . | . | .
SMILES | KCNK3 inh | KCNQ1 act | hERG rescue | Kir21 block | KCNQ1 inh | KCNK9 inh | KCNQ1 inh valid | CHO KCNQ1 ctr | KCNQ2 spec | KCNQ1 KCNE1 spec | others
CC(=O)c1c(N2CCN(C)CC2)nc(=S)n(Cc2ccccc2)c1C | i | i | -3 | 0.14 | i | i | . | . | . | .
O=C(CN(c1ccc(Cl)c(Cl)c1)S(=O)(=O)c1ccccc1)N1CCc2ccccc2C1 | i | i | -6 | -1.8 | 6* | i | 56* | 0.34* | 119%* | 96%*
O=C(Nc1cccc(Cl)c1)Nc1nccs1 | i | i | -6 | 1.7 | 7* | i | 70* | 0.54 | i | 42%*
Cc1cc(C)c(N2CCN(S(=O)(=O)N3CCCCCC3)CC2)c(C)c1 | i | i | -13 | -0.51 | 7* | i | 126* | 0.44 | 115%* | 118%*
Cc1ccc(-n2nc(C)c3onc(C)c3c2=O)cc1 | i | i | -7 | 1.9 | i | i | . | . | . | .
COc1ccc(NC(=S)Nc2cccc(C(F)(F)F)c2)c(C)c1 | i | i | -5 | 0 | 8* | i | 99* | 0.49 | 100%* | 60%* | KCNQ1 ephys val=i
CCC(c1nnnn1Cc1ccco1)N1CCC(C(N)=O)CC1 (configuration not stated) | i | i | 0 | 0.73 | i | i | . | . | . | .
CCOC(=O)c1c(NC(=O)CSc2nnc(-c3ccccc3)o2)sc(C(C)=O)c1C | i | i | -8 | -0.02 | i | i | . | . | . | .
Clc1ccc(-c2nnc(-c3ccco3)o2)cc1 | i | i | -5 | -2.7 | i | i | . | . | . | .

Screening results from PubChem BioAssay.
